Experimental data as given in ChEMBL document CHEMBL3612035, “Synthesis and biological evaluation of new curcumin analogues as antioxidant and antitumor agents: molecular modeling study” (Eur J Med Chem, 2015).

Key:
[1] = Antioxidant activity assessed as inhibition of ABTS radical cation generation at 1 mg/ml by colorimetric method relative to control; format: physicochemical
Procedure, shortened: (§1)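 ABTS radical cation solution read at 734 nm. Test samples were added as a 1 mg/ml solution in MeOH/buffer (1:1 v/v); ascorbic acid (2 mM solution) and curcumin (1 mg/ml) were the standards. % inhibition = (Acontrol − Atest)/Acontrol × 100. Blank was solvent without ABTS.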

[2] = Cytotoxicity against mouse EAC cells assessed as dead cells at 25 uM after 24 hrs by trypan blue dye exclusion method relative to control; format: functional, Ehrlich
Procedure, shortened: (§2)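 EAC cells came from ascitic fluid of female Swiss albino mice 7-8 days after inoculation and were washed in HEPES-buffered Hanks' salt solution. They were preincubated 24 h in RPMI 1640 with 10% fetal calf serum at 2 × 10⁵ cells/ml, 37 °C, 5% CO₂. Cells were then exposed to drug for 24 h, PBS-washed and counted by trypan blue exclusion. Survival = viable T/C × 100; triplicate mean.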

[3] = Cytotoxicity against mouse EAC cells assessed as dead cells at 50 uM after 24 hrs by trypan blue dye exclusion method relative to control; format: functional, Ehrlich; procedure, shortened: as §2
[4] = Cytotoxicity against mouse EAC cells assessed as dead cells at 100 uM after 24 hrs by trypan blue dye exclusion method relative to control; format: functional, Ehrlich; procedure, shortened: as §2
[5] = Antitumor activity against mouse EAC cells allografted in Swiss albino mouse assessed as tumor growth inhibition at 75 mg/kg, po administered for 21 days measured 21 day post dose relative to control; format: functional; conditions: Ehrlich, 504 h, read-out: TGI
Procedure, shortened: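 EAC was kept by i.p. passage in female Swiss albino mice. Washed ascitic cells (5 × 10⁵ viable per 0.1 ml saline) were injected s.c. At 50–100 mm³, mice were split into groups of 10 and given compound 75 mg/kg orally in CMC for 21 consecutive days; controls got saline 5 ml/kg. Tumor size was read at day 0 and day 21. Inhibition was derived from ΔT/ΔC × 100.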

[6] = Antioxidant activity assessed as inhibition of ABTS radical cation generation at 2 mM by colorimetric method relative to control; format: physicochemical; conditions: 2000 µM; procedure, shortened: as §1

| SMILES | inhibition (INH) [1] [%] | Activity [2] [%] | Activity [3] [%] | Activity [4] [%] | inhibition in vivo at 75 mg/kg [5] [%] | inhibition (INH) [6] [%] |
| --- | --- | --- | --- | --- | --- | --- |
| COc1ccc(/C=C/C2=NN(C(N)=S)C(c3ccc(OC)cc3)C2)cc1 (stereo not given) | 84.52 | 28.7 | 57.5 | 98 | 76 |  |
| COc1ccc(/C=C/C2=NN(c3nc(-c4ccccc4)cs3)C(c3ccc(OC)cc3)C2)cc1 (stereo not given) | 76 | 30.4 | 61.6 | 98.3 | 65 |  |
| CCN1C/C(=C\c2ccc(OC)cc2)C2=NN(C(N)=S)C(c3ccc(OC)cc3)C2C1 (stereo not given) | 88.17 | 31.7 | 66.5 | 99 | 77 |  |
| COc1ccc(/C=C2\CCC3C2=NN(c2nc(-c4ccc(Cl)cc4)cs2)C3c2ccc(OC)cc2)cc1 (stereo not given) | 27.47 | 25 | 47.1 | 93.5 |  |  |
| COc1ccc(/C=C2\CN(C)CC3C2=NN(c2nc(-c4ccc(Cl)cc4)cs2)C3c2ccc(OC)cc2)cc1 (stereo not given) | 69.56 | 29.2 | 58 | 97.9 | 70 |  |
| CCN1C/C(=C\c2ccc(OC)cc2)C2=NN(c3nc(-c4ccccc4)cs3)C(c3ccc(OC)cc3)C2C1 (stereo not given) | 60.52 | 27.8 | 50.2 | 95.4 |  |  |
| CCN1C/C(=C\c2ccc(OC)cc2)C2=NN(c3nc(-c4ccc(Cl)cc4)cs3)C(c3ccc(OC)cc3)C2C1 (stereo not given) | 82.6 | 98.3 | 100 | 100 | 82 |  |
| COc1ccc(/C=C2\CCCC3C2=NN(C2=NC(=O)/C(=C/c4ccc(Cl)cc4)S2)C3c2ccc(OC)cc2)cc1 (stereo not given) | 25.73 | 23.8 | 46 | 84 |  |  |
| COc1ccc(/C=C2\CCCC3C2=NN(C2=NC(=O)/C(=C/c4ccc(Br)cc4)S2)C3c2ccc(OC)cc2)cc1 (stereo not given) | 5.21 | 22 | 43.8 | 81.6 |  |  |
| COc1ccc(/C=C2\CCCC3C2=NN(C2=NC(=O)/C(=C/c4ccc(OC)c(OC)c4)S2)C3c2ccc(OC)cc2)cc1 (stereo not given) | 19.13 | 20.4 | 40 | 75.8 |  |  |
| N#Cc1c(N)nc2c(c1-c1ccc(O)cc1)CCC/C2=C\c1ccc(O)cc1 | 8.69 | 21.7 | 43.4 | 81 |  |  |
| COc1cc(/C=C2\CCCc3c2nc(N)c(C#N)c3-c2ccc(O)c(OC)c2)ccc1O | 46.6 | 60.2 | 84 | 99.7 | 80 |  |
| COc1ccc(/C=C2\CCCc3c2nc(N)c(C#N)c3-c2ccc(OC)c(OC)c2)cc1OC | 9.73 | 24.9 | 45.1 | 84.2 |  |  |
| O=C1O[C@H]([C@@H](O)CO)C(O)=C1O [ASCORBIC ACID] |  |  |  |  |  | 88.34 |
| COc1cc(/C=C/C(=O)CC(=O)/C=C/c2ccc(O)c(OC)c2)ccc1O [CURCUMIN] | 86.6 |  |  |  |  |  |
